Bioassay records deposited in PubChem BioAssay by several laboratories.
In the library only some 0.99% were active in any assay of this set; here they are far more common.
FN deposition inh = fibronectin deposition inhibition. AID 743247. AH1F fibroblasts, Alexa488-fibronectin deposition fluorescence, overnight. inhibition, % at 12.6 µM. 350,000 compounds, 0.086% hits;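 active = mean inhibition across replicates of 30% or more, regardless of how many single replicates reach that level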;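 note: positive control wells lacked labelled fibronectin entirely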
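Assay system: AH1F fibroblast monolayer, labelled fibronectin deposition. Amount: 10000 cells per well. Also added: labelled fibronectin 24 nM. Compound: single-point pinned compound. Incubation: cell attachment 1 h, compound and FN exposure overnight. Detection: fluorescence after three HBSS washes, excitation 485 nm, emission 525 nm. Read-out: inhibition of fibronectin deposition signal.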
GC-A act = GC-A (human) enzyme activation. HEK293 GC-A cells, cGMP TR-FRET, EC30 ANP; 0% at EC30 ANP, 100% saturating ANP. activation, % at 10 µM. 370,000 compounds, 0.14% hits; in the data active = activation above about 40%
Casp6 inh = inhibitors of human caspase-6; purified caspase-6, Z-VEID-R110 cleavage fluorescence; AID 686996; inhibition, % at 12.5 µM; P55212; 350,000 compounds, 0.53% hits;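 active = mean inhibition across replicates at least about 35%, with every replicate also reaching that limit, limit read from the data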;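 note: 0% = median of neutral control wells and 100% = no fluorescence left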
NPR2 activator = GC-B (human) receptor activation; P20594; HEK293-GC-B cells, CNP EC30, cGMP TR-FRET; 0% at EC30 CNP, 100% saturating CNP; activation, % at 10 µM; 370,000 compounds, 0.11% hits; AID 1920062;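 active = activation at 10 µM reaching about 35% in either raw or pattern-adjusted values, limit read from the data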
NSD2 HMT inh = inhibitors of human histone methyltransferase NSD2; inhibition, % at 12.5 µM; O96028; 310,000 compounds, 0.54% hits; AID 743445; NSD2 peptide methylation, AlphaScreen, 120 min; in the data active = inhibition above about 50%
Target sequence (O96028 whole entry, looked up): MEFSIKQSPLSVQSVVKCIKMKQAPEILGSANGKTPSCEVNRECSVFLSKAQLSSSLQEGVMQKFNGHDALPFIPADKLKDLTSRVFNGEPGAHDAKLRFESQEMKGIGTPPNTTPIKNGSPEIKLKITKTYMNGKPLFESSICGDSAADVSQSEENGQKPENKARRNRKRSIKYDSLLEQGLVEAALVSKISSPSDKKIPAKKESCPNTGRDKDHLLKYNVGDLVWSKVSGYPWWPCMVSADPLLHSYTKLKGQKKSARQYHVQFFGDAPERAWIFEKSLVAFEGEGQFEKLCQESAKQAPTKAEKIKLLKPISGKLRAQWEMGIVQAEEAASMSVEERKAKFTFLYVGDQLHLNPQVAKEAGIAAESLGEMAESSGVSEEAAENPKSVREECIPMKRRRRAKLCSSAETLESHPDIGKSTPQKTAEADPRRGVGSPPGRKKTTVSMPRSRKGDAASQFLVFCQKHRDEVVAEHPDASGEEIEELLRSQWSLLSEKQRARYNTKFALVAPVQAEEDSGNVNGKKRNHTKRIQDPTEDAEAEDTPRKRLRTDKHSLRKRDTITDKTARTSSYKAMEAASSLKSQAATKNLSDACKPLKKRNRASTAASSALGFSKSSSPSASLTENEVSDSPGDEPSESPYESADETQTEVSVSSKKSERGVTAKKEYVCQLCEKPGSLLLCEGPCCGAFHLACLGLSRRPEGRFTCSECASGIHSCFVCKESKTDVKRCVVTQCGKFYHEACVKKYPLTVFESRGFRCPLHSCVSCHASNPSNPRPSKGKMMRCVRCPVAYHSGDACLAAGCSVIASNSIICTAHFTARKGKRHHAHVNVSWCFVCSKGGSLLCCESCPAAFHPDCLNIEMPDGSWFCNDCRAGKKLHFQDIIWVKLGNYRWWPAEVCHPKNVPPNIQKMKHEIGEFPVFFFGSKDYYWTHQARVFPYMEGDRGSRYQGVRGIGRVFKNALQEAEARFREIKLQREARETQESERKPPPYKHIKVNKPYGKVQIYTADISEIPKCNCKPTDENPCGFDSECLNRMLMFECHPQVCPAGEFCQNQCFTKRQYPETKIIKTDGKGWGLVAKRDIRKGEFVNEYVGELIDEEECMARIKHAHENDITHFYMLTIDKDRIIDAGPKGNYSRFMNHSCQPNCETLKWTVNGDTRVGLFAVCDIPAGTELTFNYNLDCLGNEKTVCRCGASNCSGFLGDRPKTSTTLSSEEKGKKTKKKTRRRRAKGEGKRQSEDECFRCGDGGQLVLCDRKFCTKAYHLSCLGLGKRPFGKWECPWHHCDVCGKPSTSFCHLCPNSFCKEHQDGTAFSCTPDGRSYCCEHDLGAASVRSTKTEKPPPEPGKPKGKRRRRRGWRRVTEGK
CaV13 ICDI inh = Disruptors of the CACNA1D IQ motif to Ca2+-dependent inactivation inhibitor domain association, primary screening, Förster resonance energy transfer in intact living …; HEK cells, CFP/YFP FRET ICDI-IQ, plate reader, 10 min; percent FRET-ratio fall versus neutral wells; inhibition, % at 12.3 µM; 340,000 compounds, 0.098% hits; AID 743397;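 active = mean replicate inhibition of at least 30% and at least 1% of replicates passing that level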;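 note: 0% = median of the neutral control wells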
Alpha artifact = AlphaScreen assay artifact in NSD2 counter-screen; shares compounds with NSD2 HMT inh; 1,500 compounds, 9.4% hits; AlphaScreen artifact counterscreen, preloaded methylated H4 peptide; AID 1053174; AC35, µM (series often up to 10 µM), inactives show at the highest dose activity change, negative = signal loss; call rule not given here
The depositor's hits bear a star; nt = no result shown; [ ] = another dose, or the depositor's remark.

SMILES	FN deposition inh	GC-A act	Casp6 inh	NPR2 activator	NSD2 HMT inh	CaV13 ICDI inh	Alpha artifact
CCN(CC)CCCN(Cc1cc2cc3c(cc2[nH]c1=O)OCO3)C(=S)NCCCOC	-6	8	-1	1	75*	-21	-2%
COc1cc(/C=N/N2CCN(C3c4ccccc4-c4ccccc43)CC2)cc(OC)c1OC	6	-3	0	0	144*	-14	2%[5 µM]
CSc1ncccc1C(=O)Nc1nc2c(C)cccc2s1	nt	19	1	-4	104*	-7	-1%
Cc1ccc(CSc2nc3c(c(=O)[nH]2)C(c2ccncc2)C2=C(CCCC2=O)N3)cc1 (stereo unspecified)	-5	0	nt	3	127*	-3	-1%
CCOC(=O)Nc1ccc(=O)n(Cc2c(Cl)cccc2Cl)c1	-14	3	nt	-6	85*	-5	-4%
CC1CCCC(C)N1C(=O)COC(=O)c1ccc([N+](=O)[O-])o1 (stereo unspecified)	7	-1	7	7	69*	-5	-5%
CC(C)CNC(=O)C1(C)CCCCCN1C(=O)c1cc2ccccc2s1 (stereo unspecified)	-11	1	2	0	-1	-6	nt
COc1cc(N(C(C)=O)c2ccc(O)cc2)c2ncccc2c1	nt	0	4	-3	-4	-6	nt
COc1ccc(-n2c(C)ccc2-c2ccccc2)cn1	3	-2	-1	1	58*	-4	-2%
CC(/C=C1\SC(=S)N(NS(=O)(=O)c2ccccc2)C1=O)=C\c1ccccc1	-5	-3	22	-9	55*	-4	-10%
O=C1ON=C(c2ccccc2)/C1=C/c1ccccc1	1	1	2	6	0	3	nt
COc1ccc(C(=O)CCS(=O)(=O)c2ccc(C)cc2)cc1	-1	9	2	-2	3	-7	nt
COc1ccc(NC(=O)C2(C)CCN2Cc2ccc(SC)cc2)cc1OC (stereo unspecified)	-3	13	0	12	4	-5	nt
CC(C)(C#N)NC(=O)C1CCCN1S(=O)(=O)c1ccc2ccccc2c1 (stereo unspecified)	-2	0	-3	3	109*	-7	-2%
CCN(CC)CCCN(Cc1cc2cc3c(cc2[nH]c1=O)OCCO3)C(=O)Nc1ccccc1	nt	-3	nt	-4	93*	nt	2%
O=C(C[C@H]1C[C@H]2c3cc(NC(=O)C4CCC4)ccc3O[C@H]2[C@@H](CO)O1)NC1CCCCC1	-4	nt	nt	nt	nt	nt	nt
COc1ccc(-n2ncc3c(NCCCn4ccnc4)ncnc32)cc1	5	5	-4	-1	121*	-5	0%
Cc1ccc(NC(=O)CN(C)CCOc2ccccc2)c([N+](=O)[O-])c1	-4	2	1	-6	75*	-2	-1%
O=C(Cc1ccccc1)N1C[C@H]2[C@@H](c3ccccc31)[C@H](CO)N2C(=O)C1CCCC1	-12	nt	nt	nt	nt	nt	nt
CC(=O)N1C[C@@H]2[C@H](c3ccccc31)[C@@H](CO)N2C(=O)CC1CC1	nt	nt	0	nt	nt	nt	nt
Cc1ccc(CSc2nnc(Nc3ccc(C)cc3)s2)cc1	nt	6	0	1	127*	-9	-6%
O=C(COC(=O)c1ccccc1)NC1CCCC1	1	-2	-5	1	0	-3	nt
Cc1ccc(NS(=O)(=O)c2ccc(-c3ccc(=O)[nH]n3)o2)cc1	-20	0	-4	-4	-4	-3	nt
CCOC(=O)NCCc1c(C)nc2c(c(C)nn2C(C)(C)C)c1C	-8	4	nt	6	68*	-5	-6%
C[C@@H]1CN([C@@H](C)CO)C(=O)c2cc(NC(=O)C3CCCCC3)ccc2O[C@@H]1CN(C)C(=O)Nc1ccccc1	nt	nt	2	nt	nt	nt	nt
SMILES	FN deposition inh	GC-A act	Casp6 inh	NPR2 activator	NSD2 HMT inh	CaV13 ICDI inh	Alpha artifact
NC(c1csc(Nc2ncccn2)n1)C1CCCCC1 (stereo unspecified)	2	1	-2	3	24	-9	nt
O=C(O)CC1S/C(=N/N=C/c2ccc(-c3ccc(Cl)cc3[N+](=O)[O-])o2)NC1=O (stereo unspecified)	1	-7	nt	2	60*	-4	-8%
Clc1cccc(N2CCN(CCCN3CCN(c4ccccc4)CC3)CC2)c1	-4	-6	-2	0	53*	-7	-17%
O=C1C(=Cc2ccco2)CCC1=Cc1ccco1	-12	-3	88*	4	141*	-10	-9%
O=C(CSc1nc2nn(-c3ccccc3)c(=O)c-2c2n1CCCCC2)c1ccc(O)c(O)c1	nt	nt	nt	nt	94*	nt	7.9µM*
COC(=O)c1ccc(C(c2c(C)[nH][nH]c2=O)c2c(C)[nH][nH]c2=O)cc1	-3	-1	2	3	0	-4	nt
CC(C)(C)c1[nH]nc2c1C(c1ccoc1)C(C#N)=C(N)O2 (stereo unspecified)	nt	0	nt	8	76*	-2	-2%
Cn1c(SCc2ccccc2C#N)nc2ccccc2c1=O	6	-24	-2	-5	100*	-2	-2%
O=[N+]([O-])c1ccccc1/C=N\N1CCN(c2ccccc2)CC1	nt	4	0	0	12	-7	nt
O=C1CC(C(=O)N2CCc3ccccc32)CN1c1ccccc1 (stereo unspecified)	2	-1	0	2	80*	-7	-2%
COc1ccc(C(=O)N(Cc2cccs2)C2CCS(=O)(=O)C2)cc1 (stereo unspecified)	1	-4	-1	-3	100*	-3	1%
O=C1C(Cl)=C(Nc2ccccc2)C(=O)c2ccccc21	20	6	5	-2	0	-15	nt
CC1=C(C#N)c2nc(N)c(C#N)c(C)c2/C1=C\c1ccccc1	nt	nt	nt	nt	-1	nt	nt
C[C@H](CO)N1C[C@H](C)[C@H](CN(C)Cc2ccccc2)OCc2cnnn2CCCC1=O	-6	nt	1	nt	nt	nt	nt
CCC(=O)Nc1ccc2c(c1)OC[C@@H](C)N(CC1CCCCC1)C[C@@H](C)[C@H](OC)CN(C)C2=O	-6	nt	nt	nt	nt	nt	nt
O=C1CC2(CCCC2)CC(=O)N1c1ccccc1	5	2	1	0	1	-2	nt
